Assay results reported in ChEMBL document CHEMBL1765038, “Cytotoxic and anti-inflammatory cembranoids from the Vietnamese soft coral Lobophytum laevigatum” (Bioorg Med Chem, 2011).
The source made the active and inactive calls. The rule behind the calls is not given here.

Key:
HCT-116 = test: Cytotoxicity against human HCT116 cells by MTT assay; type: functional, cell-based
In short: (§1)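 MTT colorimetric assay on human cancer cell lines (leukemia HL-60, lung A549, colon HCT-116, breast MCF-7) obtained from the Korea Cell Line Bank; values reported as IC50.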

A549 = test: Cytotoxicity against human A549 cells by MTT assay; type: functional, cell-based; in short: as §1
MCF7 = test: Cytotoxicity against human MCF7 cells by MTT assay; type: functional, cell-based; in short: as §1
HL-60 = test: Cytotoxicity against human HL60 cells by MTT assay; type: functional, cell-based; in short: as §1
HepG2 [1] = test: Inhibition of NF-kappaB-induced iNOS mRNA expression in TNF-alpha-stimulated human HepG2 cells at 1 to 9 uM pretreated for 1 hr by RT-PCR; type: cell-based
In short: (§2)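 Hep-G2 cells pretreated with or without compound for 1 h, then exposed to 10 ng/mL TNFα for 6 h. Total mRNA isolated from cell pellets. COX-2 and iNOS transcripts quantified by RT-PCR, with primer specificity checked by gel electrophoresis and melting-curve analysis.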

HepG2 [2] = test: Inhibition of NF-kappaB-induced COX2 mRNA expression in TNF-alpha-stimulated human HepG2 cells at 1 to 9 uM pretreated for 1 hr by RT-PCR; type: cell-based; in short: as §2
[3] = Inhibition of TNF-alpha-induced NF-kappaB transcriptional activity in human HepG2 cells pretreated for 1 hr by luciferase reporter gene assay; type: cell-based
In short: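 Hep-G2 cells seeded at 2 × 10^5 per well, grown 24 h, then transfected (Lipofectamine LTX) with a firefly luciferase reporter under a minimal CMV promoter with tandem NF-κB response elements. Cells pretreated 1 h with vehicle (DMSO) or compound (0.1, 1, 10 µM), then 10 ng/mL TNFα for 1 h. Lysates read for luminescence. Unstimulated cells as negative control, PDTC 10 µM as positive control. Mean ± SD, n = 6; IC50 derived.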

HepG2 [4] = test: Cytotoxicity against human HepG2 cells at 0.1 to 10 uM; type: cell-based; conditions: hepg2, 10 µM
In short: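 Hep-G2 viability measured by MTT assay at the concentrations used in the NF-κB reporter and mRNA experiments.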

IC50 [3]	Structure (SMILES)	Activity (HCT-116)	Activity (A549)	Activity (MCF7)	Activity (HL-60)	inhibition (HepG2 [1])	IC50 (HCT-116)	inhibition (HepG2 [2])	IC50 (A549)	IC50 (MCF7)	IC50 (HL-60)	Activity (HepG2 [4])
	C/C1=C/[C@]2(O)OC[C@@]3(C)O[C@]32CC[C@](C)(O)/C=C/C[C@@](C)(O)[C@@H](O)CC1	inactive	inactive	inactive	inactive							
6.9 µM	COC(=O)[C@@]12CC(=O)[C@@H](C(C)C)CC(=O)[C@@H](C)CCC[C@@H](C)CC(=O)C1CC(C)=C1C2/C=C(\C)CCC2OC(CC[C@]2(C)OC(C)=O)[C@](C)(O)C[C@H]1O (stereo partly drawn) [XIMAOLIDE F]					Dose-dependent effect	16.4 µM	Dose-dependent effect	28.4 µM	> 40 µM	9 µM	Non-toxic
9.7 µM	C=C1CO[C@H]2/C=C(\C)CC[C@@H]3O[C@]3(C)CC/C=C(\C)CC[C@@]12O [LAEVIGATOL B]	inactive	inactive	inactive	inactive	Dose-dependent effect		Dose-dependent effect				Non-toxic
6.7 µM	COC(=O)[C@@]12CC(=O)[C@@H](C(C)C)CC(=O)[C@@H](C)CCC[C@@H](C)CC(=O)[C@@H]1CC(C)=C1[C@@H]3C[C@@](C)(O)[C@H](CC[C@@H](C)C(=O)CC/C(C)=C/[C@H]12)O3 [METHYL TORTUOATE B]					Dose-dependent effect	19.7 µM	Dose-dependent effect	24.4 µM	> 40 µM	25.8 µM	Non-toxic
	O=C1c2c(O)ccc(O)c2C(=O)c2c(NCCNCCO)ccc(NCCNCCO)c21 [MITOXANTRONE]						7.2 µM				7.9 µM	
	COC(=O)/C1=C\C=C(\C(C)C)CCC2=CCC[C@](C)(OC2=O)[C@@H](OC(C)=O)CC1 [EMBLIDE]						> 40 µM		> 40 µM	> 40 µM	38.8 µM	
	CC1=C2CC/C(C)=C/CC[C@@]3(C)O[C@H]3CC[C@](C)(O)/C=C/2OC1=O	inactive	inactive	inactive	inactive							
	C/C1=C\[C@]2(O)OC[C@@]3(C)O[C@]32CC[C@](C)(O)/C=C/C[C@@]2(C)O[C@H]2CC1	inactive	inactive	inactive	inactive							
	CC1=C2CC/C(C)=C/CC[C@]3(C)O[C@H]3CC/C(C)=C/[C@@H]2OC1=O [SARCOPHINE]						> 40 µM		> 40 µM	> 40 µM	34.7 µM	
	COC(=O)[C@]12CC(=O)[C@H](C(C)C)CC(=O)[C@H](C)CCC[C@H](C)CC(=O)[C@H]1CC(C)=C1C[C@H](OC(C)=O)[C@](C)(O)[C@H]3CC[C@@](C)(O)[C@H](CC/C(C)=C/[C@@H]12)O3 [NYALOLIDE]						17.5 µM		28.7 µM	35.5 µM	28.1 µM	
9.4 µM	C/C1=C\[C@@H]2O[C@@H](O)[C@@]3(C)O[C@@]23CC/C(C)=C/CC[C@@]2(C)O[C@H]2CC1 [LAEVIGATOL A]	inactive	inactive	inactive	inactive	Dose-dependent effect		Dose-dependent effect				Non-toxic
